Screening results: PubChem, Sanford-Burnham Center for Chemical Genomics
CRFR2-BP antag: blocks CRF-induced signaling of the CRF-BP/CRF-R2 complex | HEK293 CRF-R2/CRF-BP, CRF-induced calcium fluorescence | inhibition, % at 11.8 µM | actives 0.59% (n = 350,000);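 active = inhibition of the ligand-induced calcium signal above about 50% at the single tested concentration, limit read from the data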
XBP1 UPR activ: activators of adaptive arm of unfolded protein response (XBP1); CHO-XBP1 luciferase reporter, IRE1-XBP1 UPR activation, luminescence; percent of tunicamycin response, DMSO as zero; activation, % at 20 µM; actives 0.33% (n = 330,000); AID 463104;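 active = versus positive control, 20 µM dose yields 30% or more activation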
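Material: CHO-XBP1 cells stably carrying IRE1-XBP1-driven luciferase reporter | Medium: F12 with 10% serum | Compound dosing: 20 µM single concentration, DMSO 1% | Incubation: Overnight seeding at 37 °C, 6 h compound treatment at 37 °C | Detection: Steady-Glo luminescence read | Read-out basis: % activation of reporter signal versus tunicamycin and DMSO controls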
CHOP UPR activ: apoptotic UPR (CHOP) activation | actives 0.34% (n = 330,000) | CHO-CHOP luciferase reporter, luminescence; percent of tunicamycin response over DMSO baseline | activation, % at 10 µM;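 active = at 10 µM dose, activation of 40% or more, normalized to positive control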
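measured by = luciferase luminescence | assay system = CHO-CHOP cells, stable luciferase reporter of PERK-eIF2a-CHOP signalling | amount = 500 reporter cells seeded per well | timing = 6 h compound exposure at 37 °C after overnight seeding | controls = positive tunicamycin 10 µg/mL, negative DMSO alone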
Jurkat NFkB inh: lowers PMA/ionomycin-induced NF-kB signal in Jurkat cells. PMA/ionomycin-induced NF-kB luciferase reporter, luminescence. inhibition, % at 4 µM. actives 0.53% (n = 330,000). AID 435003; in the data active = inhibition above about 50%
697 NFkB inh: lowers PMA/ionomycin-induced NF-kB signal in 697 B cells; 697 B-cell NF-kB luciferase reporter, 16 h; inhibition, % at 4 µM; actives 0.33% (n = 330,000); AID 435022; in the data active = inhibition above about 35%
UPR XBP1 confirm: adaptive UPR (XBP1) activation, confirmed. shares compounds with XBP1 UPR activ. CHO-XBP1 IRE1-XBP1 luciferase reporter, luminescence. activation, % at 20 µM. actives 63% (n = 1,000);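 active = reporter signal at least 30% of the positive control's activation in two or more of four replicate wells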
Of the large screens only hits and unclear results are named; the others gave an inactive call (follow-up assays come after a bar, where shown). A selection: hits, their analogues and other compounds. The true share with any hit is near 1.8%.

COc1cccc(CN(C)C(=O)/C=C/c2ccc(S(=O)(=O)N3CCCCCC3)cc2)c1	none
CCCCN(CC)S(=O)(=O)c1ccc(C(=O)N=c2sc3cc(NC(C)=O)ccc3n2C)cc1	XBP1 UPR activ 137 | UPR XBP1 confirm 106
O=C(C1CC1)N1N=C(c2ccccc2)CC1(O)C(F)(F)C(F)(F)F (centres undefined)	none
COc1ccccc1CNCC(O)Cn1c2ccccc2c2ccccc21 (centres undefined)	XBP1 UPR activ 30 | UPR XBP1 confirm inactive
NS(=O)(=O)c1ccc(NN=C2CCN(Cc3ccccc3)CC2)c([N+](=O)[O-])c1	none
CN(C)/C=C1/Sc2ccccc2C1=O	none
CC(OC(=O)c1ccccc1)C(=O)NCc1ccco1 (centres undefined)	none
CCC(Sc1nnc2c3ccccc3n(CC)c2n1)C(=O)Nc1sc2c(c1C#N)CCCC2 (centres undefined)	XBP1 UPR activ 163 | UPR XBP1 confirm 157
CCOC(=O)C1=C(C)N=C2c3ccccc3C(=O)C2C1c1ccc(C)cc1 (centres undefined)	XBP1 UPR activ 32.2 | UPR XBP1 confirm 28.2
COc1cc2nc(N3CCN(c4cc(C)ccc4C)CC3)nc(N)c2cc1OC	XBP1 UPR activ 109 | UPR XBP1 confirm 62
COc1ccc(-c2cc(C(F)F)n3ncc(C(=O)N4CCc5ccccc5C4)c3n2)cc1	XBP1 UPR activ 38 | UPR XBP1 confirm 73
O=C(Oc1c(CN2CCOCC2)cc(Cl)c2cccnc12)c1ccccc1	none
COc1ccc(C(=O)COC(=O)COc2cc(C)cc(C)c2)cc1	none
O=C(Nc1ccn(CCCNCc2cccc3ccccc23)c(=O)n1)OCc1ccccc1	none (no result: XBP1 UPR activ, CHOP UPR activ, Jurkat NFkB inh, 697 NFkB inh)
COc1ccccc1NS(=O)(=O)c1ccc(C)c(NC(=O)C2CCCO2)c1 (centres undefined)	none
COc1ccc(/C=N/Nc2nnc(-c3ccccc3)c(=O)[nH]2)cc1	XBP1 UPR activ 49 | UPR XBP1 confirm 73
CCOc1cccc(CN2CCC(Oc3ccc(C(=O)N4CCCC4)cc3)CC2)c1O	none (no result: XBP1 UPR activ, CHOP UPR activ, Jurkat NFkB inh, 697 NFkB inh)
COc1ccc(-c2csc(C3=C(O)CN(Cc4ccc(Cl)cc4)C3=N)n2)cc1OC	XBP1 UPR activ 43 | UPR XBP1 confirm 134
O=C(COC(=O)c1ccc2[nH]c3c(c2c1)CCCC3)Nc1ccccc1Cl	XBP1 UPR activ 52 | UPR XBP1 confirm 66
COc1ccc(CC(=O)OCC(=O)c2c[nH]c3ccccc23)cc1	none
Oc1cc(-c2ccc(N3CCCCC3)nc2)cc2cccnc12	XBP1 UPR activ 56 | UPR XBP1 confirm 52
COc1ccc(Cn2c(SCc3ccccc3C)nc3cc(OC)c(OC)cc3c2=N)cc1	XBP1 UPR activ 115.3 (no result: CRFR2-BP antag) | UPR XBP1 confirm 61.0
CCOC(=O)C1=C(C)N=C2c3ccccc3C(=O)C2C1c1ccccc1 (centres undefined)	none
O=C1CCCC(O)=C1Sc1cc(Cl)c(Cl)cc1Cl	none
COc1cc([N+](=O)[O-])cc(/C=C2/SC(=S)N(Cc3ccccc3)C2=O)c1O	none (no result: XBP1 UPR activ, CHOP UPR activ, Jurkat NFkB inh, 697 NFkB inh)
CC(=O)Oc1ccc(-c2ccc(C(=O)OCC(=O)N(C)CC(=O)Nc3ccccc3Cl)cc2)cc1	XBP1 UPR activ 123 | UPR XBP1 confirm 137
CCC(C)N(C(=O)CSc1nnc(C)n1C)C1CCS(=O)(=O)C1 (centres undefined)	none
COc1ccc(Br)cc1S(=O)(=O)n1nc(C)cc1C	none
CCN(CC)CCN1C(=O)/C(=C\c2ccc(Cl)c([N+](=O)[O-])c2)SC1=Nc1ccc(OC)cc1	none
Cc1cc(C)c2c(c1)/C(=N/Nc1ccc(S(N)(=O)=O)cc1[N+](=O)[O-])CCC2	XBP1 UPR activ 76 | UPR XBP1 confirm 50
COc1cc2c(cc1OC)[C@@H](NC(=O)c1ccc(C(F)(F)F)cc1)[C@H](OCc1ccccc1)C2	XBP1 UPR activ 36 (no result: Jurkat NFkB inh) | UPR XBP1 confirm inactive
Oc1ccc(/C=N/Nc2nc(N3CCCCCC3)nc(N3CCCCCC3)n2)c(O)c1	XBP1 UPR activ 39.4 | UPR XBP1 confirm inactive
Cc1ccc(-n2nc3c(=O)n(CC(=O)NCCc4cccs4)nc(C)c3c2C)cc1	none
Cc1cccc(NC(=O)CN2C(=O)CCS(=O)(=O)c3ccccc32)c1C	none
COc1ccccc1CC(=O)Nc1ccc(-c2noc(COc3ccc(Cl)c(C)c3)n2)cc1	XBP1 UPR activ 31 | UPR XBP1 confirm inactive
